In ChEMBL document CHEMBL1126023, “Synthesis, antinociceptive activity, and opioid receptor profiles of substituted trans-3-(decahydro- and octahydro-4a-isoquinolinyl)phenols” (J Med Chem, 1992):

How the values were obtained:
Mus musculus = assay: Effective dose for the inhibition of acetylcholine induced mouse abdominal contriction was determined in vivo; assay type: functional; conditions: Abdomen
Procedure, shortened: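 Mouse abdominal constriction induced by acetylcholine. Compounds given sc in saline vehicle. ED50 reported in mg/kg sc, with 95% confidence limits, or both values where only two determinations were made.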

[1] = biological target: Mu-type opioid receptor (Cavia porcellus) (UniProt P97266); assay: Dose ratio IC50 after beta-FNA (10e-6 M) 30 min pretreatment on guinea pig ileum and IC50 before beta-FNA treatment against opioid receptor mu in guinea pig ileum; assay type: tissue-based
[2] = biological target: Opioid receptors; mu/kappa/delta; assay: (§1) In vitro inhibitory activity against opioid receptor in Guinea pig ileum; assay type: tissue-based, Cavia porcellus
Oryctolagus cuniculus [3] = organism: Oryctolagus cuniculus; assay: In vitro antagonist affinity constant was measured on rabbit vas deferens; assay type: functional
[4] = as §1; assay type: functional, tissue-based
Oryctolagus cuniculus [5] = organism: Oryctolagus cuniculus; assay: In vitro antagonist affinity constant was measured on rabbit vas deferens AT 10e-6 M concentration; assay type: functional

Sequence of Mu-type opioid receptor (Cavia porcellus) (P97266 whole entry): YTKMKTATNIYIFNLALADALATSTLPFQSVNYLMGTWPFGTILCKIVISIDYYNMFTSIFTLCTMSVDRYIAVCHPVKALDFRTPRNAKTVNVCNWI

SMILES | ED50 (Mus musculus) [mg/kg] | Dose ratio [1] | IC50 [2] [nM] | pKB (Oryctolagus cuniculus [3]) | IC50 [4] [nM] | inhibition at 1 µM (Oryctolagus cuniculus [5]) [%] | IC50 (Oryctolagus cuniculus [3]) [nM]
C=C1CC[C@H]2CN(CC3CC3)CCC2(c2cccc(O)c2)C1 (some centres not stated) | 0.17 | 1.7 | 15 | 6.3 | – | – | –
CC[C@@]12CCN(CC3CC3)C(C(=O)c3ccc(O)cc31)[C@@H]2C [ETHYLKETOCYCLAZOCINE] | 0.08 | – | – | – | 0.5 | – | –
Oc1cccc(C23CC=CC[C@H]2CN(CC2CCC2)CC3)c1 (some centres not stated) | 0.39 | 14.7 | 60 | 5.7 | – | – | –
Oc1cccc(C23CC=CC[C@H]2CN(CC2CC2)CC3)c1 (some centres not stated) | 0.53 | 2.3 | 90 | – | – | – | –
O=C1CCC2(c3cccc(O)c3)CCN(CC3CCC3)C[C@@H]2C1 (some centres not stated) | > 10 | – | – | – | – | – | –
CN1CC[C@]23c4c5ccc(O)c4O[C@H]2[C@@H](O)C=C[C@H]3[C@H]1C5 [MORPHINE] | 0.47 | – | – | – | – | – | –
C=C1CC[C@H]2CN(CC3CCC3)CCC2(c2cccc(O)c2)C1 (some centres not stated) | 0.23 | – | – | 5.3 | – | – | –
C=C1CCC2(c3cccc(O)c3)CCN(CC3CC3)C[C@@H]2C1 (some centres not stated) | 1.3 | – | – | 5.8 | – | – | –
C=C1CC[C@H]2CN(C)CCC2(c2cccc(O)c2)C1 (some centres not stated) | 0.18 | 22 | 60 | 5.9 | – | – | –
O=C1CC[C@H]2CN(CC3CC3)CCC2(c2cccc(O)c2)C1 (some centres not stated) | 1.6 | 1.4 | 120 | 6.1 | – | – | –
C=C1CCC2(c3cccc(O)c3)CCN(CC3CCC3)C[C@@H]2C1 (some centres not stated) | 1.06 | – | – | 5.3 | – | – | –
Oc1cccc(C23CCCC[C@H]2CN(CC2CC2)CC3)c1 (some centres not stated) | 1.09 | 2.8 | 150 | – | – | 24 | –
Oc1cccc(C23CC[C@H](O)C[C@H]2CN(CC2CC2)CC3)c1 (some centres not stated) | > 10 | – | – | – | – | – | –
C=C1C[C@@H](C)[C@H]2CN(CC3CC3)CCC2(c2cccc(O)c2)C1 (some centres not stated) | 0.05 | – | – | – | – | – | 28000
C=C1C[C@H](C)[C@H]2CN(CC3CC3)CCC2(c2cccc(O)c2)C1 (some centres not stated) | 3.3 | – | – | 4.8 | – | – | –
Oc1cccc(C23C=C[C@H](O)C[C@H]2CN(CC2CC2)CC3)c1 (some centres not stated) | > 10 | – | – | 5.6 | – | – | –
Oc1cccc(C23CC[C@H](O)C[C@H]2CN(CC2CCC2)CC3)c1 (some centres not stated) | > 10 | – | – | – | – | – | –
C=CCN1CCC2(c3cccc(O)c3)CC=CC[C@H]2C1 (some centres not stated) | 1.91 | – | – | 5.6 | – | – | –
O=C1CCC2(c3cccc(O)c3)CCN(CC3CC3)C[C@@H]2C1 (some centres not stated) | > 10 | – | – | – | – | – | –
CN1CCC2(c3cccc(O)c3)CC=CC[C@H]2C1 (some centres not stated) | 0.5 | > 30 | 130 | 5.4 | – | – | –
C=CCN1CCC2(c3cccc(O)c3)CC(=C)CC[C@H]2C1 (some centres not stated) | 0.55 | 3.3 | 140 | 5.5 | – | – | –
